Experiments:
[1] = Inhibition of cholesterol biosynthesis in rat following 2 mg/kg p.o. administration.; format: functional; conditions: route oral
Method in brief: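 Female rats (130 ± 20 g) kept on reversed lighting, dosed orally at 2 mg/kg in DMSO/HPMC (n = 2). Tritiated mevalonate (2.5 µCi) given 1 h later; killed after a further 1 h. Liver saponified in KOH/EtOH 80 °C 2 h, isohexane-extracted, analysed by HPLC. Percent inhibition of cholesterol biosynthesis versus controls, with sterol precursor profile for step selectivity.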

Lanosterol synthase [2] = biological target: T1, Lanosterol synthase (Homo sapiens, UniProt P48449); assay: Compound was tested for its inhibition against human OSC enzyme
T1 sequence (P48449 whole entry): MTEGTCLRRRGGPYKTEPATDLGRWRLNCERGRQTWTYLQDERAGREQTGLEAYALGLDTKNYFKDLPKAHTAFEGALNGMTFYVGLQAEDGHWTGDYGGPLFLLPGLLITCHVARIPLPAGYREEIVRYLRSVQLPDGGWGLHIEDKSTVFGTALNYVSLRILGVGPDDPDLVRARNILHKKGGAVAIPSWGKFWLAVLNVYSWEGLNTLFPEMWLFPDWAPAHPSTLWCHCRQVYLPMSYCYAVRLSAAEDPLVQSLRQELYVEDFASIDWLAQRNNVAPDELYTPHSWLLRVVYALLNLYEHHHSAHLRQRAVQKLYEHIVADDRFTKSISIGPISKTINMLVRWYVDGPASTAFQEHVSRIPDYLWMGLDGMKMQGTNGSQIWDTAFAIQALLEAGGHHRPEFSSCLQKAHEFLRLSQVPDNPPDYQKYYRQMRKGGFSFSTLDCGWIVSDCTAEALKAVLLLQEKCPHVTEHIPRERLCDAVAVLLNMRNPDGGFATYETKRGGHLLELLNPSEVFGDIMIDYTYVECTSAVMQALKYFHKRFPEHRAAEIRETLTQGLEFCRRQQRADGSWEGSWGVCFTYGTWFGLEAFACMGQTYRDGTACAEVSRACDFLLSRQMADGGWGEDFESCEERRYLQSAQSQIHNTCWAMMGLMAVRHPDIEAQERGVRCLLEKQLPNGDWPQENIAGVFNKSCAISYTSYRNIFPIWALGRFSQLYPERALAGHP
Method in brief: (§1)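 Rat liver microsomes (15-20 mg/mL protein stock) diluted in 50 mM phosphate buffer pH 7.4 with Tween. Test compound at serial 10-fold dilutions (10^-5 M, 10^-6 M, etc.) preincubated with microsomes 10 min at 37 °C. Oxidosqualene substrate added, then 1 h incubation. Stopped with ethanolic KOH, saponified 80 °C 2 h, hexane-extracted. IC50 by curve fitting with tight-binding model. Human OSC run the same way.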

Lanosterol synthase [3] = biological target: T2, Lanosterol synthase (Rattus norvegicus, UniProt P48450); assay: (§2) In vitro inhibitory activity of the compound against rat microsomal 2,3-Oxidosqualene lanosterol cyclase (OSC); method in brief: as §1
T2 sequence (P48450 whole entry): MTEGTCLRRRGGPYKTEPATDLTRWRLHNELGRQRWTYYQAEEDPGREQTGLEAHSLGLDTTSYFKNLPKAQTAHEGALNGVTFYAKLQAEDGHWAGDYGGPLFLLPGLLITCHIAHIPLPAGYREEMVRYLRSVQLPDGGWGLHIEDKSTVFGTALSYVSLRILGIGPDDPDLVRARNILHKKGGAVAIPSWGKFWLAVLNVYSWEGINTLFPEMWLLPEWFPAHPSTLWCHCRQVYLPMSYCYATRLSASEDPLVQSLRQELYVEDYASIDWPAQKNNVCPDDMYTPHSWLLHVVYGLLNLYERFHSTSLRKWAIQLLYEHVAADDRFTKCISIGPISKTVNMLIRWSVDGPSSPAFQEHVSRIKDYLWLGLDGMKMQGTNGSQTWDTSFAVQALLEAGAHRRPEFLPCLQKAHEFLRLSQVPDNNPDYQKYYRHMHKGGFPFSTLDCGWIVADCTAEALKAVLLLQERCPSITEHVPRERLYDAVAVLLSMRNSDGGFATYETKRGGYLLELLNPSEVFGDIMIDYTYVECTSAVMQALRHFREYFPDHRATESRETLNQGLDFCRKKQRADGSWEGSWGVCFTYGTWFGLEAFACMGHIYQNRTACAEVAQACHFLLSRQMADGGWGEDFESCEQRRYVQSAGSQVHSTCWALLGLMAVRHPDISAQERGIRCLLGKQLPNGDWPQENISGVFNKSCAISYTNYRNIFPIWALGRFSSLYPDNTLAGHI

[4] = Effective dose (80%) required to inhibit cholesterol biosynthesis in rat after oral administration; format: functional
Method in brief: (§3)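 Female rats (130 ± 20 g) on reversed lighting, given test compound orally across a dose range in DMSO/HPMC (n = 2). Tritiated mevalonate (2.5 µCi) 1 h post-dose; killed 1 h later. Liver saponified, isohexane-extracted, HPLC radio-profile of sterols. ED50 or ED80 for inhibition of cholesterol biosynthesis derived from dose-response.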

[5] = Compound was tested for its acid dissociation constant; format: ADME
[6] = Effective dose (50%) required to inhibit cholesterol biosynthesis in rat after oral administration; format: functional; method in brief: as §3
[7] = biological target: T3, Lanosterol synthase (Rattus norvegicus) (UniProt P48450); assay: as §2; conditions: concentration not given here; method in brief: as §1
T3 sequence (whole entry): T2 sequence (P48450 whole entry)

[8] = Effective dose (50%) required to inhibit cholesterol biosynthesis in rat after administration of a shallow oral dose; format: functional; method in brief: as §3
Lanosterol synthase [9] = biological target: T2, Lanosterol synthase; assay: In vitro inhibitory activity of the compound against rat microsomal 2,3-Oxidosqualene cyclase-Lanosterol synthase (OSC); method in brief: as §1
[10] = Effective dose (80%) required to inhibit cholesterol biosynthesis in rat after administration of a shallow oral dose; format: functional; method in brief: as §3
Lanosterol synthase [11] = biological target: T2, Lanosterol synthase; assay: Compound was tested for its inhibition against rat OSC enzyme; method in brief: as §1
[12] = biological target: T3, Lanosterol synthase (Rattus norvegicus); assay: In vitro percent inhibitory activity of the compound against rat microsomal OSC enzyme at 1 uM concentration
Method in brief: (§4)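 Rat liver microsomal OSC in phosphate-buffered Tween, pH 7.4, with test compound at 1 µM. Preincubation 10 min at 37 °C, then oxidosqualene added for 1 h. Stopped with ethanolic KOH at 80 °C for 2 h, hexane-extracted. Percent inhibition, n = 2.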

[13] = biological target: T3, Lanosterol synthase (Rattus norvegicus); assay: Compound was tested for percent inhibition of OSC at 1 uM concentration in rat; method in brief: as §4
[14] = biological target: T3, Lanosterol synthase (Rattus norvegicus); assay: In vitro percent inhibitory activity against rat microsomal OSC enzyme at 1 uM concentration; method in brief: as §4

O=C(C1CCN(c2ccncc2)CC1)N1CCN(S(=O)(=O)c2ccccc2)CC1 showed an inhibition in vivo at 2 mg/kg [1] of 53%, an IC50 (Lanosterol synthase [2]) of 143 nM and an IC50 (Lanosterol synthase [3]) of 326 nM.
O=C(c1ccc(C(F)(F)F)cc1)N1CCC(=Cc2ccc(C3=NCCO3)cc2)CC1 gave an inhibition in vivo at 2 mg/kg [1] of 93%, an ED80 [4] of 1 mg/kg and a pKa [5] of 4.7. It also gave an ED50 [6] of 0.4 mg/kg and an IC50 (Lanosterol synthase [3]) of 90 nM.
In the case of O=C(C1CCN(c2ccnnc2)CC1)N1CCN(S(=O)(=O)c2ccc(Br)cc2)CC1, the inhibition in vivo at 2 mg/kg [1] is reported as 54%.
For O=C(C1CCN(C2=NCCO2)CC1)N1CCN(S(=O)(=O)c2ccc(Br)cc2)CC1, the inhibition in vivo at 2 mg/kg [1] was 82% and the inhibition [7] was 87%.
For COc1ccc(S(=O)(=O)N2CCN(C(=O)C3CCN(c4ccncc4)CC3)CC2)cc1, the inhibition in vivo at 2 mg/kg [1] was 38%.
O=C(C1CCN(c2ccncc2)CC1)N1CCN(S(=O)(=O)c2ccc(I)cc2)CC1 gave an ED50 [8] of 2 mg/kg, an inhibition in vivo at 2 mg/kg [1] of 52% and an IC50 (Lanosterol synthase [9]) of 82 nM. It also gave a pKa [5] of 9.2 and an ED80 [10] of less than 20 mg/kg.
N#Cc1ccc(S(=O)(=O)N2CCN(C(=O)C3CCN(c4ccncc4)CC3)CC2)cc1 gave an inhibition in vivo at 2 mg/kg [1] of 12%.
Molecule O=C(C1CCN(c2ccncn2)CC1)N1CCN(S(=O)(=O)c2ccc(Br)cc2)CC1 has an IC50 (Lanosterol synthase [11]) of 116 nM, an inhibition in vivo at 2 mg/kg [1] of 81% and an ED80 [4] of 1.4 mg/kg. The pKa [5] was 6.1, the ED50 [6] was 0.5 mg/kg and the IC50 (Lanosterol synthase [2]) was 37 nM. For the same molecule, the inhibition [12] was 100%.
Work on Cc1ccc(S(=O)(=O)N2CCN(C(=O)C3CCN(c4ccncc4)CC3)CC2)cc1 yielded an inhibition in vivo at 2 mg/kg [1] of 66%.
For O=C(C1CCN(c2ccncc2)CC1)N1CCN(S(=O)(=O)c2cccc(C(F)(F)F)c2)CC1, the inhibition in vivo at 2 mg/kg [1] was 7%.
With CCC(C)(C)C(=O)O[C@H]1C[C@@H](C)C=C2C=C[C@H](C)[C@H](CC[C@@H]3C[C@@H](O)CC(=O)O3)[C@H]21 [SIMVASTATIN] the ED80 [4] was 1.2 mg/kg.
Work on O=C(c1ccc(Br)cc1)N1CCN(C(=O)C2CCN(c3ccncc3)CC2)CC1 yielded an inhibition in vivo at 2 mg/kg [1] of 28% and an inhibition [7] of 96%.
In the case of O=C(C1CCN(c2ccncc2)CC1)N1CCN(S(=O)(=O)c2cccc(Br)c2)CC1, the inhibition in vivo at 2 mg/kg [1] is reported as 43%.
In the case of O=C(C1CCN(c2ccncc2)CC1)N1CCN(S(=O)(=O)c2ccc(F)cc2F)CC1, the inhibition in vivo at 2 mg/kg [1] is reported as 10%.
Molecule O=C(C1CCN(c2ccncc2)CC1)N1CCN(Cc2ccc(Br)cc2)CC1 has an inhibition in vivo at 2 mg/kg [1] of 48%, an ED50 [6] of 1.8 mg/kg and an inhibition [7] of 100%.
For O=C(C1CCN(C2=NCCS2)CC1)N1CCN(S(=O)(=O)c2ccc(Br)cc2)CC1, the inhibition in vivo at 2 mg/kg [1] was 81% and the inhibition [12] was 100%.
O=C(C1CCN(c2ccncc2)CC1)N1CCN(S(=O)(=O)c2cccc(F)c2)CC1 showed an inhibition in vivo at 2 mg/kg [1] of 52%.
Molecule O=C(C1CCN(c2ccncc2)CC1)N1CCN(S(=O)(=O)c2ccc(F)cc2)CC1 has an inhibition in vivo at 2 mg/kg [1] of 46%.
With O=C(C1CCN(c2ccncc2)CC1)N1CCN(S(=O)(=O)c2ccc(Br)cc2)CC1 the inhibition in vivo at 2 mg/kg [1] was 69%, the ED80 [4] was greater than 2 mg/kg and the pKa [5] was 9.2. The ED50 [6] was 2 mg/kg, the IC50 (Lanosterol synthase [2]) was 161 nM and the inhibition [13] was 100%. The IC50 (Lanosterol synthase [3]) was 228 nM.
With O=C(c1ccc(Cl)cc1)c1ccc(OC2CN3CCC2CC3)cc1 (centres undefined) the pKa [5] was 9.1 and the ED50 [6] was 2 mg/kg.
Work on Cc1nsc(N2CCC(C(=O)N3CCN(S(=O)(=O)c4ccc(Br)cc4)CC3)CC2)n1 yielded an inhibition in vivo at 2 mg/kg [1] of 9% and an inhibition [12] of 3%.
Work on Cc1nccc(N2CCC(C(=O)N3CCN(S(=O)(=O)c4ccc(Br)cc4)CC3)CC2)n1 yielded an IC50 (Lanosterol synthase [11]) of 398 nM, an inhibition in vivo at 2 mg/kg [1] of 83% and an ED80 [4] of 1.2 mg/kg. The pKa [5] was 7.2, the ED50 [6] was 0.3 mg/kg and the IC50 (Lanosterol synthase [2]) was 112 nM. It also gave an inhibition [12] of 76%.
O=C(C1CCN(c2ncccn2)CC1)N1CCN(S(=O)(=O)c2ccc(Br)cc2)CC1 showed an inhibition in vivo at 2 mg/kg [1] of 23% and an inhibition [14] of 8%.

Source: ChEMBL document CHEMBL1133564, “A novel series of 4-piperidinopyridine and 4-piperidinopyrimidine inhibitors of 2,3-oxidosqualene cyclase-lanosterol synthase” (J Med Chem, 2000)
